{"source": "ChEMBL document CHEMBL2406985", "about": "“Evaluation of (4-aminobutyloxy)quinolines as a novel class of antifungal agents” (2013)", "format_in_all_cases": "functional", "key": {"Fusarium solani [1]": {"system": "Fusarium solani", "assay": "Antifungal activity against Fusarium solani CBS 230.34 at 0.1 mg/uL per disc after 48 hrs by disc diffusion test"}, "[2]": {"assay": "Antifungal activity against Rhodotorula bogoriensis MUCL 11796 at 0.1 mg/uL per disc after 24 hrs by disc diffusion test"}, "Candida albicans [3]": {"system": "Candida albicans", "assay": "Antifungal activity against Candida albicans IHEM 374 at 0.1 mg/uL per disc after 24 hrs by disc diffusion test"}, "Aspergillus flavus [4]": {"system": "Aspergillus flavus", "assay": "Antifungal activity against Aspergillus flavus ATCC 44310 after 48 to 72 hrs by microdilution method", "summary_of_the_method": "(§1)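 Broth microdilution used stock inocula in saline at 0.5 McFarland. A log2 dilution series (0–500 mg/L) was made in double-concentration RPMI-1640 with glutamine and a pH indicator, without bicarbonate. Plates were incubated at 37 °C without agitation: C. albicans and R. bogoriensis 24 h, A. flavus 48 h, F. solani 72 h. Absorbance was read at 530 nm to give the MIC.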"}, "Aspergillus flavus [5]": {"system": "Aspergillus flavus", "assay": "Antifungal activity against Aspergillus flavus ATCC 44310 at 0.1 mg/uL per disc after 48 hrs by disc diffusion test"}, "Candida albicans [6]": {"system": "Candida albicans", "assay": "Antifungal activity against Candida albicans IHEM 374 after 24 hrs by microdilution method", "details": "IHEM 374, 24 h", "summary_of_the_method": "as §1"}, "[7]": {"assay": "Antifungal activity against Rhodotorula bogoriensis MUCL 11796 after 24 hrs by microdilution method", "summary_of_the_method": "as §1"}, "Fusarium solani [8]": {"system": "Fusarium solani", "assay": "Antifungal activity against Fusarium solani CBS 230.34 after 48 to 72 hrs by microdilution method", "summary_of_the_method": "as §1"}}, "data": [{"smiles": "CCN(CC)CCC(C)COc1c(I)cc(Cl)c2cccnc12", "note": "(centres undefined)", "values": [{"measurement": "diameter of the inhibition zone (DIZ)", "setting": "Fusarium solani [1]", "value": 0, "unit": "mm"}, {"measurement": "inhibition zone (IZ)", "setting": "[2]", "value": 30, "unit": "mm"}, {"measurement": "diameter of the inhibition zone (DIZ)", "setting": "Candida albicans [3]", "value": 7, "unit": "mm"}, {"measurement": "MIC", "setting": "Aspergillus flavus [4]", "value": 4, "unit": "µg/mL"}, {"measurement": "diameter of the inhibition zone (DIZ)", "setting": "Aspergillus flavus [5]", "value": 10, "unit": "mm"}, {"measurement": "MIC", "setting": "Candida albicans [6]", "value": 4, "unit": "µg/mL"}, {"measurement": "MIC", "setting": "[7]", "value": 0.25, "unit": "µg/mL"}]}, {"smiles": "Clc1ccc(CNCCCCOc2ccc(Cl)c3cccnc23)cc1", "values": [{"measurement": "diameter of the inhibition zone (DIZ)", "setting": "Fusarium solani [1]", "value": 0, "unit": "mm"}, {"measurement": "inhibition zone (IZ)", "setting": "[2]", "value": 30, "unit": "mm"}, {"measurement": "diameter of the inhibition zone (DIZ)", "setting": "Candida albicans [3]", "value": 8, "unit": "mm"}, {"measurement": "diameter of the inhibition zone (DIZ)", "setting": "Aspergillus flavus [5]", "value": 0, "unit": "mm"}]}, {"smiles": "Clc1ccc(CNCCCCOc2ccc3ncccc3c2)cc1", "values": [{"measurement": "diameter of the inhibition zone (DIZ)", "setting": "Fusarium solani [1]", "value": 0, "unit": "mm"}, {"measurement": "inhibition zone (IZ)", "setting": "[2]", "value": 0, "unit": "mm"}, {"measurement": "diameter of the inhibition zone (DIZ)", "setting": "Candida albicans [3]", "value": 0, "unit": "mm"}, {"measurement": "diameter of the inhibition zone (DIZ)", "setting": "Aspergillus flavus [5]", "value": 0, "unit": "mm"}]}, {"smiles": "CCN(CC)CCC(C)COc1cccc2cccnc12", "note": "(centres undefined)", "values": [{"measurement": "diameter of the inhibition zone (DIZ)", "setting": "Fusarium solani [1]", "value": 0, "unit": "mm"}, {"measurement": "inhibition zone (IZ)", "setting": "[2]", "value": 0, "unit": "mm"}, {"measurement": "diameter of the inhibition zone (DIZ)", "setting": "Candida albicans [3]", "value": 0, "unit": "mm"}, {"measurement": "diameter of the inhibition zone (DIZ)", "setting": "Aspergillus flavus [5]", "value": 0, "unit": "mm"}]}, {"smiles": "CCN(CC)CCCCOc1cccc2ncccc12", "values": [{"measurement": "diameter of the inhibition zone (DIZ)", "setting": "Fusarium solani [1]", "value": 0, "unit": "mm"}, {"measurement": "inhibition zone (IZ)", "setting": "[2]", "value": 0, "unit": "mm"}, {"measurement": "diameter of the inhibition zone (DIZ)", "setting": "Candida albicans [3]", "value": 0, "unit": "mm"}, {"measurement": "diameter of the inhibition zone (DIZ)", "setting": "Aspergillus flavus [5]", "value": 0, "unit": "mm"}]}, {"smiles": "CC(CCNCc1ccc(Cl)cc1)COc1c(I)cc(I)c2cccnc12", "note": "(centres undefined)", "values": [{"measurement": "diameter of the inhibition zone (DIZ)", "setting": "Fusarium solani [1]", "value": 0, "unit": "mm"}, {"measurement": "inhibition zone (IZ)", "setting": "[2]", "value": 10, "unit": "mm"}, {"measurement": "diameter of the inhibition zone (DIZ)", "setting": "Candida albicans [3]", "value": 7, "unit": "mm"}, {"measurement": "diameter of the inhibition zone (DIZ)", "setting": "Aspergillus flavus [5]", "value": 0, "unit": "mm"}]}, {"smiles": "CCN(CC)CCC(C)COc1c(Br)cc(Br)c2cccnc12", "note": "(centres undefined)", "values": [{"measurement": "diameter of the inhibition zone (DIZ)", "setting": "Fusarium solani [1]", "value": 0, "unit": "mm"}, {"measurement": "inhibition zone (IZ)", "setting": "[2]", "value": 28, "unit": "mm"}, {"measurement": "diameter of the inhibition zone (DIZ)", "setting": "Candida albicans [3]", "value": 20, "unit": "mm"}, {"measurement": "MIC", "setting": "Aspergillus flavus [4]", "value": 2, "unit": "µg/mL"}, {"measurement": "diameter of the inhibition zone (DIZ)", "setting": "Aspergillus flavus [5]", "value": 7, "unit": "mm"}, {"measurement": "MIC", "setting": "Candida albicans [6]", "value": 0.25, "unit": "µg/mL"}, {"measurement": "MIC", "setting": "[7]", "value": 0.5, "unit": "µg/mL"}]}, {"smiles": "CC(CCNCc1ccc(Cl)cc1)COc1cccc2ncccc12", "note": "(centres undefined)", "values": [{"measurement": "diameter of the inhibition zone (DIZ)", "setting": "Fusarium solani [1]", "value": 0, "unit": "mm"}, {"measurement": "inhibition zone (IZ)", "setting": "[2]", "value": 7, "unit": "mm"}, {"measurement": "diameter of the inhibition zone (DIZ)", "setting": "Candida albicans [3]", "value": 0, "unit": "mm"}, {"measurement": "diameter of the inhibition zone (DIZ)", "setting": "Aspergillus flavus [5]", "value": 0, "unit": "mm"}]}, {"smiles": "CCN(CC)CCC(C)COc1c(I)cc(I)c2cccnc12", "note": "(centres undefined)", "values": [{"measurement": "diameter of the inhibition zone (DIZ)", "setting": "Fusarium solani [1]", "value": 0, "unit": "mm"}, {"measurement": "inhibition zone (IZ)", "setting": "[2]", "value": 26, "unit": "mm"}, {"measurement": "diameter of the inhibition zone (DIZ)", "setting": "Candida albicans [3]", "value": 12, "unit": "mm"}, {"measurement": "MIC", "setting": "Aspergillus flavus [4]", "value": 4, "unit": "µg/mL"}, {"measurement": "diameter of the inhibition zone (DIZ)", "setting": "Aspergillus flavus [5]", "value": 7, "unit": "mm"}, {"measurement": "MIC", "setting": "Candida albicans [6]", "value": 0.5, "unit": "µg/mL"}, {"measurement": "MIC", "setting": "[7]", "value": 0.5, "unit": "µg/mL"}]}, {"smiles": "CCN(CC)CCCCOc1ccc(Cl)c2cccnc12", "values": [{"measurement": "diameter of the inhibition zone (DIZ)", "setting": "Fusarium solani [1]", "value": 0, "unit": "mm"}, {"measurement": "inhibition zone (IZ)", "setting": "[2]", "value": 0, "unit": "mm"}, {"measurement": "diameter of the inhibition zone (DIZ)", "setting": "Candida albicans [3]", "value": 12, "unit": "mm"}, {"measurement": "diameter of the inhibition zone (DIZ)", "setting": "Aspergillus flavus [5]", "value": 0, "unit": "mm"}]}, {"smiles": "Clc1ccc(CNCCCCOc2cccc3ncccc23)cc1", "values": [{"measurement": "diameter of the inhibition zone (DIZ)", "setting": "Fusarium solani [1]", "value": 0, "unit": "mm"}, {"measurement": "inhibition zone (IZ)", "setting": "[2]", "value": 0, "unit": "mm"}, {"measurement": "diameter of the inhibition zone (DIZ)", "setting": "Candida albicans [3]", "value": 0, "unit": "mm"}, {"measurement": "diameter of the inhibition zone (DIZ)", "setting": "Aspergillus flavus [5]", "value": 0, "unit": "mm"}]}, {"smiles": "CCN(CC)CCC(C)COc1c(Cl)cc(Cl)c2cccnc12", "note": "(centres undefined)", "values": [{"measurement": "diameter of the inhibition zone (DIZ)", "setting": "Fusarium solani [1]", "value": 0, "unit": "mm"}, {"measurement": "inhibition zone (IZ)", "setting": "[2]", "value": 32, "unit": "mm"}, {"measurement": "diameter of the inhibition zone (DIZ)", "setting": "Candida albicans [3]", "value": 10, "unit": "mm"}, {"measurement": "MIC", "setting": "Aspergillus flavus [4]", "value": 0.5, "unit": "µg/mL"}, {"measurement": "diameter of the inhibition zone (DIZ)", "setting": "Aspergillus flavus [5]", "value": 12, "unit": "mm"}, {"measurement": "MIC", "setting": "Candida albicans [6]", "value": 0.5, "unit": "µg/mL"}, {"measurement": "MIC", "setting": "[7]", "value": 0.25, "unit": "µg/mL"}]}, {"smiles": "CC(CCNCc1ccc(Cl)cc1)COc1cccc2cccnc12", "note": "(centres undefined)", "values": [{"measurement": "diameter of the inhibition zone (DIZ)", "setting": "Fusarium solani [1]", "value": 0, "unit": "mm"}, {"measurement": "inhibition zone (IZ)", "setting": "[2]", "value": 15, "unit": "mm"}, {"measurement": "diameter of the inhibition zone (DIZ)", "setting": "Candida albicans [3]", "value": 0, "unit": "mm"}, {"measurement": "diameter of the inhibition zone (DIZ)", "setting": "Aspergillus flavus [5]", "value": 0, "unit": "mm"}]}, {"smiles": "CCN(CC)CCCCOc1ccc2ncccc2c1", "values": [{"measurement": "diameter of the inhibition zone (DIZ)", "setting": "Fusarium solani [1]", "value": 0, "unit": "mm"}, {"measurement": "inhibition zone (IZ)", "setting": "[2]", "value": 0, "unit": "mm"}, {"measurement": "diameter of the inhibition zone (DIZ)", "setting": "Candida albicans [3]", "value": 0, "unit": "mm"}, {"measurement": "diameter of the inhibition zone (DIZ)", "setting": "Aspergillus flavus [5]", "value": 0, "unit": "mm"}]}, {"smiles": "CCN(CC)CCCCOc1c(I)cc(Cl)c2cccnc12", "values": [{"measurement": "diameter of the inhibition zone (DIZ)", "setting": "Fusarium solani [1]", "value": 0, "unit": "mm"}, {"measurement": "inhibition zone (IZ)", "setting": "[2]", "value": 14, "unit": "mm"}, {"measurement": "diameter of the inhibition zone (DIZ)", "setting": "Candida albicans [3]", "value": 0, "unit": "mm"}, {"measurement": "diameter of the inhibition zone (DIZ)", "setting": "Aspergillus flavus [5]", "value": 7, "unit": "mm"}]}, {"smiles": "CCN(CC)CCCCOc1cccc2cccnc12", "values": [{"measurement": "diameter of the inhibition zone (DIZ)", "setting": "Fusarium solani [1]", "value": 0, "unit": "mm"}, {"measurement": "inhibition zone (IZ)", "setting": "[2]", "value": 0, "unit": "mm"}, {"measurement": "diameter of the inhibition zone (DIZ)", "setting": "Candida albicans [3]", "value": 0, "unit": "mm"}, {"measurement": "diameter of the inhibition zone (DIZ)", "setting": "Aspergillus flavus [5]", "value": 0, "unit": "mm"}]}, {"smiles": "CCN(CC)CCC(C)COc1c(Cl)cc(Cl)c2ccc(C)nc12", "note": "(centres undefined)", "values": [{"measurement": "MIC", "setting": "Fusarium solani [8]", "value": 0.5, "unit": "µg/mL"}, {"measurement": "diameter of the inhibition zone (DIZ)", "setting": "Fusarium solani [1]", "value": 20, "unit": "mm"}, {"measurement": "inhibition zone (IZ)", "setting": "[2]", "value": 30, "unit": "mm"}, {"measurement": "diameter of the inhibition zone (DIZ)", "setting": "Candida albicans [3]", "value": 20, "unit": "mm"}, {"measurement": "MIC", "setting": "Aspergillus flavus [4]", "value": 0.5, "unit": "µg/mL"}, {"measurement": "diameter of the inhibition zone (DIZ)", "setting": "Aspergillus flavus [5]", "value": 10, "unit": "mm"}, {"measurement": "MIC", "setting": "Candida albicans [6]", "value": 0.25, "unit": "µg/mL"}, {"measurement": "MIC", "setting": "[7]", "value": 0.12, "unit": "µg/mL"}]}]}
